Laboratory results reported in ChEMBL document CHEMBL1122207, “Antitumor agents. 2. Bisguanylhydrazones of anthracene-9,10-dicarboxaldehydes” (1982).

How the values were obtained:
Assay type in all cases: functional
Mus musculus [1] = species: Mus musculus; test: Anticancer activity measured as the number of survivors of the total treated mice with P-388 leukemia at 30 days.
Method in brief: (§1)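 BDF1 or CDF1 mice given 10^6 ascitic P-388 leukemia cells ip, then treated ip on days 1, 5 and 9. Cures are survivors over total treated at 30 days.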

Mus musculus [2] = species: Mus musculus; test: Number of survivors of the total treated mice with B-16 melanoma, at 60 days.
Method in brief: (§2)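 BDF1 mice were implanted ip with a homogenate from 0.05 g of B-16 melanoma and dosed ip on days 1-9. Cures are survivors over total at 60 days.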

Mus musculus [3] = test: Percent increase in median life span of BDF1 mice with B-16 melanoma at dose 12 mg/kg administered intraperitoneally; details: BDF1, B16, ip, route intraperitoneal
Method in brief: (§3)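 BDF1 mice were implanted ip with a homogenate from 0.05 g of B-16 melanoma. Ip dosing ran on days 1-9, starting 24 h after implant, in dose-response studies following NCI protocols. The read-out was percent increase in life span (ILS). T/C ≥125% was taken as significant.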

Mus musculus [4] = test: Percent increase in median life span of BDF1 mice with P-388 leukemia at dose 25 mg/kg administered intraperitoneally; details: BDF1, P388, ip, route intraperitoneal
Mus musculus [5] = test: Percent increase in median life span of BDF1 mice with P-388 leukemia administered intraperitoneally
Mus musculus [6] = test: Percent increase in median life span of BDF1 mice with P-388 leukemia at dose 200 mg/kg administered intraperitoneally; details: BDF1, P388, ip, route intraperitoneal
Mus musculus [7] = test: Percent increase in median life span of BDF1 mice with B-16 melanoma at dose 50 mg/kg administered intraperitoneally; details: BDF1, B16, ip, route intraperitoneal; method in brief: as §3
Mus musculus [8] = test: Percent increase in median life span of BDF1 mice with B-16 melanoma at dose 25 mg/kg administered intraperitoneally; details: BDF1, B16, ip, route intraperitoneal; method in brief: as §3
Mus musculus [9] = test: Percent increase in median life span of BDF1 mice with P-388 leukemia at dose 50 mg/kg administered intraperitoneally; details: BDF1, P388, ip, route intraperitoneal
Mus musculus [10] = species: Mus musculus; test: Cures is the number of survivors of the total treated mice (10) with B-16 melanoma, at 60 days.; method in brief: as §2
Mus musculus [11] = test: Percent increase in median life span of BDF1 mice with P-388 leukemia at dose 12.5 mg/kg administered intraperitoneally; details: BDF1, P388, ip, route intraperitoneal
Mus musculus [12] = species: Mus musculus; test: Cures is the number of survivors of the total treated mice (12) with P-388 leukemia, at 30 days.; method in brief: as §1
Mus musculus [13] = test: Percent increase in median life span of BDF1 mice with B-16 melanoma administered intraperitoneally; method in brief: as §3
Mus musculus [14] = test: Percent increase in median life span of BDF1 mice with B-16 melanoma at dose 12.5 mg/kg administered intraperitoneally; details: BDF1, B16, ip, route intraperitoneal; method in brief: as §3
Mus musculus [15] = species: Mus musculus; test: Cures is the number of survivors of the total treated mice (6) with P-388 leukemia, at 30 days.; method in brief: as §1

Q: With `C(=N\NC1=NCCCCC1)/c1c2ccccc2c(/C=N/NC2=NCCCCC2)c2ccccc12.Cl.Cl` as the molecule, how does the Cures (Mus musculus [1]) read?
A: 0

Q: What about the Cures (Mus musculus [2]) of the same molecule?
A: 0

Q: And the ILS at 12 mg/kg (Mus musculus [3])?
A: 35%

Q: What about the ILS at 25 mg/kg (Mus musculus [4]) of the same molecule?
A: 95%

Q: How did the ILS (Mus musculus [5]) turn out when `CN(C)c1ccc(N/C(S)=N/N=C/c2c3ccccc3c(/C=N/N=C(/S)Nc3ccc(N(C)C)cc3)c3ccccc23)cc1` was run?
A: 0%

Q: Which Cures (Mus musculus [1]) does the source give for `CN(C)/N=C/c1c2ccccc2c(/C=N/N(C)C)c2ccccc12` here?
A: 0

Q: What about the ILS at 200 mg/kg (Mus musculus [6]) of the same molecule?
A: 0%

Q: Which ILS at 50 mg/kg (Mus musculus [7]) does the source give for `CCCCC1(CCCC)CN=C(N/N=C/c2c3ccccc3c(/C=N/NC3=NCC(CCCC)(CCCC)CN3)c3ccccc23)NC1.Cl.Cl` here?
A: 0%

Q: What about the Cures (Mus musculus [2]) of the same molecule?
A: 0

Q: Which results are given for `Cl.Cl.Cl.Cl.N=C(NCc1ccccn1)N/N=C/c1c2ccccc2c(/C=N/NC(=N)NCc2ccccn2)c2ccccc12`?
A: Cures (Mus musculus [1]): 0; ILS at 25 mg/kg (Mus musculus [8]): 74%; ILS at 50 mg/kg (Mus musculus [9]): 95%; Cures (Mus musculus [2]): 0

Q: Which ILS at 50 mg/kg (Mus musculus [7]) does the source give for `Cl.Cl.Clc1cccc2c1C(/C=N/NC1=NCCN1)c1ccccc1C2/C=N/NC1=NCCN1` (stereo not drawn) here?
A: 153%

Q: And the ILS at 50 mg/kg (Mus musculus [9])?
A: 100%

Q: What about the Cures (Mus musculus [10]) of the same molecule?
A: 3

Q: Which ILS at 50 mg/kg (Mus musculus [9]) does the source give for `Cc1cc2c(cc1C)C(/C=N/NC1=NCCN1)c1ccccc1C2/C=N/NC1=NCCN1` (stereo not drawn) here?
A: 73%

Q: With `C(/CCc1c2ccccc2c(CC/C=N/NC2=NCCN2)c2ccccc12)=N\NC1=NCCN1.Cl.Cl` as the molecule, how does the Cures (Mus musculus [1]) read?
A: 0

Q: What about the ILS at 50 mg/kg (Mus musculus [7]) of the same molecule?
A: 0%

Q: And the ILS at 50 mg/kg (Mus musculus [9])?
A: 30%

Q: And the Cures (Mus musculus [2])?
A: 0

Q: Which results are given for `CC(C)CN(CC/N=C(\S)N/N=C/c1c2ccccc2c(/C=N/N/C(S)=N/CCN(CC(C)C)CC(C)C)c2ccccc12)CC(C)C.Cl.Cl`?
A: Cures (Mus musculus [1]): 0; ILS at 25 mg/kg (Mus musculus [4]): 33%

Q: With `C(=N\NC1=NCCCN1)/c1c2ccccc2c(/C=N/NC2=NCCCN2)c2ccccc12.Cl.Cl` as the molecule, how does the ILS at 12.5 mg/kg (Mus musculus [11]) read?
A: 82%

Q: What about the Cures (Mus musculus [12]) of the same molecule?
A: 1

Q: What about the Cures (Mus musculus [2]) of the same molecule?
A: 0

Q: What about the ILS at 12 mg/kg (Mus musculus [3]) of the same molecule?
A: 106%

Q: For `C(=C\c1c2ccccc2c(/C=C/C=N/NC2=NCCN2)c2ccccc12)/C=N/NC1=NCCN1.Cl.Cl`, which Cures (Mus musculus [1]) is on record?
A: 0

Q: What about the ILS at 25 mg/kg (Mus musculus [8]) of the same molecule?
A: 46%

Q: And the ILS at 200 mg/kg (Mus musculus [6])?
A: 36%

Q: And the Cures (Mus musculus [2])?
A: 0

Q: With `Cl.Cl.S=C(NCCN1CCOCC1)N/N=C/c1c2ccccc2c(/C=N/NC(=S)NCCN2CCOCC2)c2ccccc12` as the molecule, how does the Cures (Mus musculus [1]) read?
A: 0

Q: What about the ILS at 50 mg/kg (Mus musculus [9]) of the same molecule?
A: 80%

Q: And the Cures (Mus musculus [10])?
A: 1

Q: What about the ILS at 12 mg/kg (Mus musculus [3]) of the same molecule?
A: 103%

Q: With `N=C(N/N=C/c1c2ccccc2c(/C=N/NC(=N)NC2CCc3ccccc32)c2ccccc12)NC1CCc2ccccc21` (stereo not drawn) as the molecule, how does the Cures (Mus musculus [1]) read?
A: 0

Q: And the ILS at 25 mg/kg (Mus musculus [8])?
A: 62%

Q: What about the ILS at 200 mg/kg (Mus musculus [6]) of the same molecule?
A: 80%

Q: What about the Cures (Mus musculus [2]) of the same molecule?
A: 0

Q: What does the source list for `CN1CCN(/N=C/c2c3ccccc3c(/C=N/N3CCN(C)CC3)c3ccccc23)CC1.Cl.Cl`?
A: Cures (Mus musculus [1]): 0; ILS at 200 mg/kg (Mus musculus [6]): 0%

Q: What does the source list for `CSC(=N)N/N=C/c1c2ccccc2c(/C=N/N=C(/N)SC)c2ccccc12`?
A: Cures (Mus musculus [1]): 0; ILS at 200 mg/kg (Mus musculus [6]): 0%

Q: Which results are given for `Cl.Cl.S=C(NCCN1CCCCC1)N/N=C/c1c2ccccc2c(/C=N/NC(=S)NCCN2CCCCC2)c2ccccc12`?
A: Cures (Mus musculus [1]): 0; ILS at 50 mg/kg (Mus musculus [9]): 58%; ILS (Mus musculus [13]): 0%

Q: `CN/N=C/c1c2ccccc2c(/C=N/NC)c2ccccc12` was tested. Which Cures (Mus musculus [1]) did it give?
A: 0

Q: What about the ILS at 200 mg/kg (Mus musculus [6]) of the same molecule?
A: 0%

Q: How did the Cures (Mus musculus [1]) turn out when `COc1ccc(OC)c2c(/C=N/NC3=NCCN3)c3ccccc3c(/C=N/NC3=NCCN3)c12.Cl.Cl` was run?
A: 0

Q: And the ILS at 50 mg/kg (Mus musculus [9])?
A: 50%

Q: And the ILS at 12.5 mg/kg (Mus musculus [14])?
A: 64%

Q: And the Cures (Mus musculus [2])?
A: 0

Q: With `CN(C)CC/N=C/c1c2ccccc2c(/C=N/CCN(C)C)c2ccccc12` as the molecule, how does the Cures (Mus musculus [1]) read?
A: 0

Q: What about the ILS at 200 mg/kg (Mus musculus [6]) of the same molecule?
A: 0%

Q: `Cl.Cl.Cl.Cl.N=C(NCc1ccncc1)N/N=C/c1c2ccccc2c(/C=N/NC(=N)NCc2ccncc2)c2ccccc12` was tested. Which Cures (Mus musculus [1]) did it give?
A: 0

Q: What about the ILS at 12.5 mg/kg (Mus musculus [11]) of the same molecule?
A: 90%

Q: What about the ILS at 25 mg/kg (Mus musculus [8]) of the same molecule?
A: 78%

Q: And the Cures (Mus musculus [2])?
A: 0

Q: What does the source list for `CCCCCCCCCCCCCCCC/N=C(\N)N/N=C/c1c2ccccc2c(/C=N/N/C(N)=N/CCCCCCCCCCCCCCCC)c2ccccc12.Cl.Cl`?
A: Cures (Mus musculus [1]): 0; ILS at 50 mg/kg (Mus musculus [7]): 0%; ILS at 200 mg/kg (Mus musculus [6]): 0%; Cures (Mus musculus [2]): 0

Q: Which results are given for `CC1(C)CCC(C)(C)NC(N/N=C/c2c3ccccc3c(/C=N/NC3=NC(C)(C)CCC(C)(C)N3)c3ccccc23)=N1.Cl.Cl`?
A: Cures (Mus musculus [1]): 0; ILS at 50 mg/kg (Mus musculus [9]): 0%

Q: What does the source list for `Cl.Cl.Cl.Cl.N=C(NCc1cccnc1)N/N=C/c1c2ccccc2c(/C=N/NC(=N)NCc2cccnc2)c2ccccc12`?
A: ILS at 25 mg/kg (Mus musculus [8]): 77%; Cures (Mus musculus [2]): 0; Cures (Mus musculus [15]): 1; ILS at 25 mg/kg (Mus musculus [4]): 114%

Q: For `COCC/N=C(\S)N/N=C/c1c2ccccc2c(/C=N/N/C(S)=N/CCOC)c2ccccc12`, which ILS (Mus musculus [5]) is on record?
A: 0%

Q: For `CC(C)(C)c1ccc2c(/C=N/NC3=NCCN3)c3ccccc3c(/C=N/NC3=NCCN3)c2c1.Cl.Cl`, which Cures (Mus musculus [1]) is on record?
A: 0

Q: What about the ILS (Mus musculus [5]) of the same molecule?
A: 0%

Q: And the Cures (Mus musculus [2])?
A: 0

Q: And the ILS (Mus musculus [13])?
A: 0%
